High-throughput results as filed in PubChem.
CAL PDZ FP-1 – untagged CAL PDZ binding inhibitors, primary screen, biochemical, fluorescence polarization, HTS; purified CAL PDZ, TMR-peptide fluorescence polarization, 1 h; 300,000 tested, 0.92% active; inhibition, % at 24.9 µM;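 active = mean inhibition of at least 30% with at least half of replicates also reaching 30%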
CaV13 ICDI inh – Disruptors of the CACNA1D IQ motif to Ca2+-dependent inactivation inhibitor domain association, primary screening, Förster resonance energy transfer in intact living … | HEK cells, CFP/YFP FRET ICDI-IQ, plate reader, 10 min; percent FRET-ratio fall versus neutral wells | inhibition, % at 12.3 µM | 340,000 tested, 0.098% active | AID 743397;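 active = mean replicate inhibition of at least 30% and at least 1% of replicates passing that level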
CAL PDZ FP-2 – CAL PDZ peptide-binding inhibitors, primary screen, biochemical, fluorescence polarization, Cer-tagged CAL PDZ, HTS | Golgi-associated PDZ and coiled-coil motif-containing protein (Homo sapiens), Q9HD26 | purified CAL PDZ, TMR-peptide fluorescence polarization, 1 h | inhibition, % at 20 µM | 330,000 tested, 0.02% active | AID 504414, 2011;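 active = highest replicate inhibition of at least 40%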
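Read-out basis: mP drop reported as inhibition | Assay system: Tagged CAL PDZ protein CerCALP, purified | Benchmarks: Unlabelled peptide for full inhibition, DMSO wells as neutral | Schedule: 1 h incubation at room temperature before polarization reading | Buffer or medium: Sodium phosphate/NaCl buffer pH 7.4 with TCEP, IgG, Thesit | Doses: Single point, 20 µM | Measured by: Fluorescence polarization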
ARNT TACC3 PPI – disruptors of ARNT/TACC3 protein interaction, primary screen, biochemical, AlphaScreen, single concentration; AlphaScreen His-ARNT PAS-B/GST-TACC3 binding, luminescence; TACC3 fragment carries E629A point mutation; 390,000 tested, 0.66% active; inhibition, % at 9.99 µM;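 active = mean inhibition of replicates at least 50% and at least half of replicates each reaching 50%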
A number is an active result; . = inactive; / = no result given; + = active, no number. Shown are actives, neighbours in structure and some others; about 1.2% of the full set was active somewhere.

SMILES	CAL PDZ FP-1	CaV13 ICDI inh	CAL PDZ FP-2	ARNT TACC3 PPI
O=C(O)CCCC(=O)N1CCc2cc(S(=O)(=O)NCc3ccccc3)ccc21	/	.	.	.
COc1ccc(Nc2nc(N3CCN(C)CC3)nc3ccccc23)c(OC)c1	53.2	.	.	.
CC(=NNC(=S)Nc1cccc(Cl)c1)c1ccccn1	.	.	.	60
C[C@H](CO)N1C[C@H](C)[C@@H](CN(C)C(=O)c2ccncc2)OCCCC[C@H](C)Oc2ccc(NC(=O)Cc3ccccc3)cc2C1=O	/	/	/	+
NC(=S)NNc1cc(Cl)cc(Cl)c1	97.0	.	/	.
CC(C)CCN1C(=O)c2ccc(C(=O)Nc3ccc(Br)cc3C(=O)O)cc2C1=O	/	.	.	.
C[C@H](CO)N1C[C@H](C)[C@@H](CN(C)S(=O)(=O)CC(F)(F)F)OCc2ccccc2-c2c(n(C)c3ccccc23)C1=O	/	/	/	.
O=C(CCCN1C(=O)c2ccccc2C1=O)NCCCn1ccnc1	49	.	.	.
Cc1sc2ncnc(N/N=C/c3ccc(O)cc3)c2c1C	.	.	.	.
O=C(Nc1ccccn1)Nc1ccccc1[N+](=O)[O-]	+	.	/	.
COc1ccc(NC(=O)CCC(=O)Nc2cc(OC)c(NC(=O)c3cccs3)cc2OC)cc1	.	.	.	.
CCC(=O)N1CCc2cc(S(=O)(=O)CCC(=O)NCc3ccc(C)cc3)ccc21	/	.	.	.
Cc1cccc(C(=O)Nc2sc(-c3ccccc3)cc2C(=O)O)c1	43	.	.	.
COc1cccc2cc(-c3n[nH]c(=S)n3C)oc12	.	.	.	.
CC(Sc1nnnn1C)C(=O)Nc1ccc2c(c1)OCCO2 (stereo not drawn)	43.9	.	.	.
COCC#Cc1ccc2c(c1)O[C@@H](CN(C)Cc1ccncc1)[C@@H](C)CN([C@@H](C)CO)S2(=O)=O	/	/	/	.
CCc1nc2ccc(C(=O)NCCc3c[nH]c4ccccc34)cn2c1N(C=O)CCC(C)C	/	38	/	/
COC(=O)[C@H]1[C@H]2C[C@@H]3c4[nH]c5cc(OC)ccc5c4CCN3C[C@H]2C[C@@H](OC(=O)c2cc(OC)c(OC)c(OC)c2)[C@@H]1OC	.	.	.	.
CC(C)Cc1nc2oc3c(NCC(C)O)ncnc3c2c2c1CCCC2 (stereo not drawn)	43	.	.	.
C[C@H]1CN([C@@H](C)CO)C(=O)c2cccc(N(C)C)c2O[C@@H]1CN(C)Cc1ccncc1	/	/	/	.
O=c1[nH][nH]cc1C=Nc1cc(Cl)ccc1O	.	.	.	49.0
C/C(CC(=O)Nc1ccc(N(C)C)cc1)=N\NC(=O)c1ccccn1	/	/	.	51.7
CSc1ccccc1C(=O)Nc1ccc2c(c1)CCC2	68	.	.	.
O=C(c1ccco1)N1CCCC(Nc2ccc3c(c2)OCCO3)C1 (stereo not drawn)	.	.	.	.
COC(=O)c1ccc(CSc2nnc3nc(C)cc(C)n23)cc1	33	.	.	.
SMILES	CAL PDZ FP-1	CaV13 ICDI inh	CAL PDZ FP-2	ARNT TACC3 PPI
CCc1ccc(C(=O)Nc2ccc3c(c2)n(C)c(=O)n3C)cc1	/	.	.	.
O=C(COc1c(Br)cc(Br)c2cccnc12)N1CCCCC1	.	.	.	.
CC(C)CNC(=O)COC(=O)c1n[nH]c2ccccc12	60.9	.	.	.
Cc1ccc(CNc2ncnc3[nH]ncc23)cc1	62	.	.	.
CCC(CC)C(=O)NCCc1ccc(OC)c(OC)c1	60.3	.	.	.
O=C(N/N=C\c1ccccc1OCc1ccccc1)c1ccco1	.	.	.	/
Cc1c(C(=O)NCc2cccc([N+](=O)[O-])c2)sc(=O)n1Cc1ccc(F)cc1	/	.	/	/
Cc1ccc(NC(=S)N=Nc2c(O)[nH]c3ccccc23)cc1	.	.	.	.
COc1ccccc1-n1c(=S)[nH]c2c(sc(=S)n2-c2ccccc2C)c1=O	74.8	.	.	.
C[C@@H]1CCCCO[C@H](CN(C)C(=O)Nc2ccc(C(F)(F)F)cc2)[C@@H](C)CN([C@@H](C)CO)C(=O)c2cc(NC(=O)C3CCCCC3)ccc2O1	/	/	/	.
C[C@@H]1CCCCO[C@@H](CN(C)CC2CCCCC2)[C@H](C)CN([C@@H](C)CO)C(=O)c2cc(NC(=O)Nc3ccccc3)ccc2O1	/	/	/	.
CC(C)NC(=O)N[C@H]1CC[C@H](CCNC(=O)C2CCOCC2)O[C@@H]1CO	/	/	/	.
CCc1cccc(C)c1NC(=S)NCc1ccc2c(c1)cc(C)n2C	/	57.1	.	.
O=C(NCCCn1ccnc1)c1ccc(Cl)cc1[N+](=O)[O-]	.	.	.	/
O=c1c2ccccc2c2ccccc2c(=O)n1-c1ccccc1	.	.	.	.
CC(C)NC(=O)Nc1ccc2c(c1)CC(=O)N([C@H](C)CO)C[C@H](C)[C@@H](CN(C)S(=O)(=O)c1cn(C)cn1)O2	/	/	/	.
COc1ccc(CC2CCOC2=O)cc1 (stereo not drawn)	62	.	.	.
COc1ccc(/C=N/Nc2cc(N3CCOCC3)ncn2)c(OC)c1	.	.	.	.
Cc1cccc(S(=O)(=O)N2C[C@H]3[C@@H](c4ccccc42)[C@@H](CO)N3Cc2ccccn2)c1	/	/	/	.
O=C(O)C[C@H]1C=C[C@@H](NC(=O)c2ccncc2)[C@H](CO)O1	/	/	/	.
O=C(/C(N=Nc1cccc(C(F)(F)F)c1)=C(/O)c1cccs1)C(F)(F)F	68	.	.	.
Cc1ccc(S(=O)(=O)Nc2ccc3c(c2)C(=O)N([C@@H](C)CO)C[C@@H](C)[C@H](CN(C)C(=O)Nc2c(C)noc2C)O3)cc1	/	/	/	.
Cn1c(=O)c2nc(Cl)c(-c3ccccc3)nc2n(C)c1=O	.	.	.	.
CCOc1cc(C(C(=O)NCC2CCCO2)N(C(=O)Cn2nnc3ccccc32)c2ccccc2C)ccc1O (stereo not drawn)	50.3	.	.	.
O=C(COc1ccc(F)cc1)NCCCn1ccnc1	.	.	.	.
SMILES	CAL PDZ FP-1	CaV13 ICDI inh	CAL PDZ FP-2	ARNT TACC3 PPI
CN(C)C(=O)CSc1nc2ccc(C(=O)c3ccccc3)cc2[nH]1	.	62	.	.
CN(c1ccc(C(=O)N2CCCCC2)cc1)S(=O)(=O)c1ccccc1	.	/	.	.
O=c1[nH]c(/C=C\c2cccc(O)c2)nc(O)c1[N+](=O)[O-]	/	.	.	.
O=C(Nc1ccnn1C1CCN(CC2CC=CCC2)CC1)c1ccccc1Cl (stereo not drawn)	51	.	.	.
C=CCn1c(SCCN2C(=O)c3ccccc3C2=O)nc2scc(-c3ccc(F)cc3)c2c1=O	.	.	.	55.5
Cc1ccc(-c2nc3ccccc3c(=O)o2)cc1	47.8	.	.	.
